Experimental data from PMC4134498 (British Journal of Cancer, 2014).
Entries after “also recorded” stand apart in the source; their conditions may differ.

Legend:
[1] = ref Fong et al, 2009; cited from earlier work
[2] = Plasma pharmacokinetics of olaparib alone and with PLD; format: in vivo, patients; conditions: for AUC(0-t): olaparib AUC0–10 h, Day 1 alone; for AUC(0-t) / Cmax: mean±s.d.; for Cmax: olaparib Cmax, Day 2+PLD
advanced solid tumours = experiment: Preliminary efficacy: best objective response, RECIST v1.0; format: in vivo, patients
In short: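 Patients with advanced solid tumours took oral PARP inhibitor capsules bid, 50–400 mg, on days 1–7 (intermittent) or days 1–28 (continuous) of 28-day cycles, plus liposomal anthracycline 40 mg m−2 on day 1, for up to 6 combination cycles. Site investigators scored objective response by RECIST v1.0. Analyses ran by tumour type and gBRCA status, and for ovarian cancer by platinum sensitivity (progression-free interval ⩾6 months), retrospectively.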

[3] = tested on: platinum-sensitive, relapsed, high-grade serous ovarian cancer; conditions: olaparib maintenance, ref Ledermann et al, 2012, cited from earlier work
[4] = ovarian cancer patients, all cohorts + PLD 40 mg m^−2, Total (n=26)
[5] = ovarian cancer patients, olaparib 50 mg bid 7 day + PLD 40 mg m^−2 (n=3)
[6] = ovarian cancer patients, olaparib 100 mg bid 7 day + PLD 40 mg m^−2 (n=2)
[7] = ovarian cancer patients, olaparib 100 mg bid 28 day + PLD 40 mg m^−2 (n=2)
[8] = ovarian cancer patients, olaparib 200 mg bid 7 day + PLD 40 mg m^−2 (n=2)
[9] = ovarian cancer patients, olaparib 200 mg bid 28 day + PLD 40 mg m^−2 (n=3)
[10] = ovarian cancer patients, olaparib 400 mg bid 7 day + PLD 40 mg m^−2 (n=8)
[11] = ovarian cancer patients, olaparib 400 mg bid 28 day + PLD 40 mg m^−2 (n=8)
[12] = overall population, all cohorts + PLD 40 mg m^−2, Total (n=42)
[13] = overall population, olaparib 50 mg bid 7 day + PLD 40 mg m^−2 (n=3)
[14] = overall population, olaparib 100 mg bid 7 day + PLD 40 mg m^−2 (n=3)
[15] = overall population, olaparib 100 mg bid 28 day + PLD 40 mg m^−2 (n=4)
[16] = overall population, olaparib 200 mg bid 7 day + PLD 40 mg m^−2 (n=3)
[17] = overall population, olaparib 200 mg bid 28 day + PLD 40 mg m^−2 (n=7)
[18] = overall population, olaparib 400 mg bid 7 day + PLD 40 mg m^−2 (n=12)
[19] = overall population, olaparib 400 mg bid 28 day + PLD 40 mg m^−2 (n=12)

## O=C(c1cc(Cc2n[nH]c(=O)c3ccccc23)ccc1F)N1CCN(C(=O)C2CC2)CC1 [olaparib]
[1]
  MTD of olaparib monotherapy (capsule formulation): 400 mg twice daily (bid)
[2]; human, plasma, oral
  Tmax: 2.1 h
[2]; human, plasma, oral, 50 mg, olaparib 50 mg, n=3
  AUC(0-t): 8700 ± 5800 ng·h/mL
[2]; human, plasma, oral, 400 mg, olaparib 400 mg bid, n=11
  AUC(0-t): 25900 ± 9000 ng·h/mL
[2]; human, plasma, oral, olaparib 50 mg bid
  Cmax: 1400 ± 700 ng/mL
[2]; human, plasma, oral, olaparib 100 mg bid
  Cmax: 2200 ± 1000 ng/mL
[2]; in vivo
  PK interference between olaparib and PLD: No major pharmacokinetic interference; also recorded: minor
Advanced solid tumours; continuous olaparib schedule + PLD
  patients with antitumour activity: 7 out of 23
Advanced solid tumours; intermittent olaparib schedule + PLD
  patients with antitumour activity: 7 out of 21
Advanced solid tumours; olaparib + PLD
  ORR, platinum-resistant ovarian patients with a gBRCA mutation: 50%
  ORR, platinum-sensitive ovarian patients with a gBRCA mutation: 67%
  ORR, platinum-sensitive ovarian patients with wild type or unknown gBRCA mutation status: 100%
  objective responses, evaluable patients with breast cancer: 8%
  response rate, platinum-resistant ovarian patients: 25%
  response rate, platinum-sensitive ovarian patients: 71%
Advanced solid tumours; olaparib + PLD, 13 out of 26
  ORR, ovarian cancer subgroup: 50%
Advanced solid tumours; olaparib + PLD, 14 out of 42
  ORR, overall population: 33%
Advanced solid tumours; olaparib + PLD, Platinum resistant, gBRCA Unknown
  Ovarian cancer patients with a complete or partial objective response: 0/6
Advanced solid tumours; olaparib + PLD, Platinum resistant, gBRCAm
  Ovarian cancer patients with a complete or partial objective response: 3/6
Advanced solid tumours; olaparib + PLD, Platinum sensitive, gBRCA Unknown
  Ovarian cancer patients with a complete or partial objective response: 1/1
Advanced solid tumours; olaparib + PLD, Platinum sensitive, gBRCAm
  Ovarian cancer patients with a complete or partial objective response: 8/12
Advanced solid tumours; olaparib + PLD, Platinum sensitive, gBRCAwt
  Ovarian cancer patients with a complete or partial objective response: 1/1
Advanced solid tumours; olaparib + PLD, eleven patients
  response, gBRCA-mutated patients in the ovarian subgroup: 61%
Advanced solid tumours; olaparib + PLD, overall, 11 patients
  partial response (PR), evaluable patients: 26%
Advanced solid tumours; olaparib + PLD, overall, three patients
  complete response (CR), evaluable patients: 7%
Advanced solid tumours; [4]
  Best objective response: Complete response, patients: 3 (12) n (%)
  Best objective response: Partial response, patients: 10 (38) n (%)
  Best objective response: Progressive disease, patients: 5 (19) n (%)
  Best objective response: Stable disease, patients: 8 (31) n (%)
Advanced solid tumours; [5]
  Best objective response: Complete response, patients: 1 n
  Best objective response: Partial response, patients: 1 n
  Best objective response: Progressive disease, patients: 0 n
  Best objective response: Stable disease, patients: 1 n
Advanced solid tumours; [6]
  Best objective response: Complete response, patients: 0 n
  Best objective response: Partial response, patients: 1 n
  Best objective response: Progressive disease, patients: 1 n
  Best objective response: Stable disease, patients: 0 n
Advanced solid tumours; [7]
  Best objective response: Complete response, patients: 0 n
  Best objective response: Partial response, patients: 0 n
  Best objective response: Progressive disease, patients: 1 n
  Best objective response: Stable disease, patients: 0 n
Advanced solid tumours; [8]
  Best objective response: Complete response, patients: 0 n
  Best objective response: Partial response, patients: 1 n
  Best objective response: Progressive disease, patients: 0 n
  Best objective response: Stable disease, patients: 1 n
Advanced solid tumours; [9]
  Best objective response: Complete response, patients: 0 n
  Best objective response: Partial response, patients: 1 n
  Best objective response: Progressive disease, patients: 0 n
  Best objective response: Stable disease, patients: 1 n
Advanced solid tumours; [10]
  Best objective response: Complete response, patients: 1 n
  Best objective response: Partial response, patients: 2 n
  Best objective response: Progressive disease, patients: 1 n
  Best objective response: Stable disease, patients: 4 n
Advanced solid tumours; [11]
  Best objective response: Complete response, patients: 1 n
  Best objective response: Partial response, patients: 4 n
  Best objective response: Progressive disease, patients: 2 n
  Best objective response: Stable disease, patients: 1 n
Advanced solid tumours; [12]
  Best objective response: Complete response, patients: 3 (7) n (%)
  Best objective response: Not evaluable/unknown, patients: 2 (5) n (%)
  Best objective response: Partial response, patients: 11 (26) n (%)
  Best objective response: Progressive disease, patients: 13 (31) n (%)
  Best objective response: Stable disease, patients: 13 (31) n (%)
Advanced solid tumours; [13]
  Best objective response: Complete response, patients: 1 n
  Best objective response: Not evaluable/unknown, patients: 0 n
  Best objective response: Partial response, patients: 1 n
  Best objective response: Progressive disease, patients: 0 n
  Best objective response: Stable disease, patients: 1 n
Advanced solid tumours; [14]
  Best objective response: Complete response, patients: 0 n
  Best objective response: Not evaluable/unknown, patients: 0 n
  Best objective response: Partial response, patients: 1 n
  Best objective response: Progressive disease, patients: 1 n
  Best objective response: Stable disease, patients: 1 n
Advanced solid tumours; [15]
  Best objective response: Complete response, patients: 0 n
  Best objective response: Not evaluable/unknown, patients: 0 n
  Best objective response: Partial response, patients: 0 n
  Best objective response: Progressive disease, patients: 2 n
  Best objective response: Stable disease, patients: 1 n
Advanced solid tumours; [16]
  Best objective response: Complete response, patients: 0 n
  Best objective response: Not evaluable/unknown, patients: 0 n
  Best objective response: Partial response, patients: 1 n
  Best objective response: Progressive disease, patients: 1 n
  Best objective response: Stable disease, patients: 1 n
Advanced solid tumours; [17]
  Best objective response: Complete response, patients: 0 n
  Best objective response: Not evaluable/unknown, patients: 1 n
  Best objective response: Partial response, patients: 1 n
  Best objective response: Progressive disease, patients: 2 n
  Best objective response: Stable disease, patients: 2 n
Advanced solid tumours; [18]
  Best objective response: Complete response, patients: 1 n
  Best objective response: Not evaluable/unknown, patients: 1 n
  Best objective response: Partial response, patients: 2 n
  Best objective response: Progressive disease, patients: 3 n
  Best objective response: Stable disease, patients: 5 n
Advanced solid tumours; [19]
  Best objective response: Complete response, patients: 1 n
  Best objective response: Not evaluable/unknown, patients: 0 n
  Best objective response: Partial response, patients: 5 n
  Best objective response: Progressive disease, patients: 4 n
  Best objective response: Stable disease, patients: 2 n
[3]; 95% CI, 0.25–0.49, P<0.00001
  PFS hazard ratio vs placebo: 0.35
[3]
  median PFS: 8.4 months
